Test results: ChEMBL document CHEMBL5674890, “Selective inhibition of CBP/p300 HAT by A-485 results in suppression of lipogenesis and hepatic gluconeogenesis” (Cell Death Dis, 2020)

Tests used:
Type in all cases: organism-based
Conditions in all cases: in vivo, 168 h, time 1 weeks
[1] = Toxicity in C57BL/6 mouse supplemented with normal chow diet assessed as effect on carbon dioxide production at 20 mg/kg/day, ip administered for 1 week
In short: (§1)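 Male C57BL/6 mice, 8 weeks old, on normal chow, 12 h light/dark, barrier housing. Dosed intraperitoneally 20 mg·kg−1·day−1 for 7 days alongside vehicle-injected controls. Body weight followed over treatment; food intake, VO2, VCO2, respiratory exchange ratio, and plasma total cholesterol and triglyceride recorded. Mean ± SEM, n = 5–9; t test, P < 0.05.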

[2] = Toxicity in C57BL/6 mouse supplemented with normal chow diet assessed as effect on triglyceride levels at 20 mg/kg/day, ip administered for 1 week; in short: as §1
[3] = Toxicity in C57BL/6 mouse supplemented with normal chow diet assessed as effect on oxygen consumption at 20 mg/kg/day, ip administered for 1 week; in short: as §1
[4] = Toxicity in C57BL/6 mouse supplemented with normal chow diet assessed as effect on food intake at 20 mg/kg/day, ip administered for 1 week; in short: as §1
[5] = Toxicity in C57BL/6 mouse supplemented with normal chow diet assessed as effect on plasma total cholesterol content at 20 mg/kg/day, ip administered for 1 week; in short: as §1
[6] = Toxicity in C57BL/6 mouse supplemented with normal chow diet assessed as effect on respiratory exchange ratios at 20 mg/kg/day, ip administered for 1 week; in short: as §1
[7] = Toxicity in C57BL/6 mouse supplemented with normal chow diet assessed as effect on body weight at 20 mg/kg/day, ip administered for 1 week; in short: as §1

Measured: Activity

CNC(=O)Nc1ccc2c(c1)CC[C@@]21OC(=O)N(CC(=O)N(Cc2ccc(F)cc2)[C@@H](C)C(F)(F)F)C1=O
Non-Toxic: all assays above
